According to ChEMBL document CHEMBL3588859, “Structure activity relationship study of Mezzettiasides natural products and their four new disaccharide analogues for anticancer/antibacterial activity” (Medchemcomm, 2014):
Converted amounts (≈) assume the structure as drawn.

Tests used:
Bacillus subtilis = test: Antibacterial activity against Bacillus subtilis JH642 expressing trpC2 pheA assessed as reduction in bacterial growth incubated for 18 to 24 hrs by broth dilution method; format: functional
NCI-H460 = test: Anticancer activity against human NCI-H460 cells assessed as reduction in cell viability incubated for 48 hrs by MTT assay; format: functional, cell-based; conditions: NCI-H460, 48 h
Enterococcus faecalis = test: Antibacterial activity against Enterococcus faecalis assessed as reduction in bacterial growth incubated for 18 to 24 hrs by broth dilution method; format: functional
Procedure, shortened: (§1)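 Grown in Brain Heart Infusion broth overnight, diluted 10-fold, and shaken at 37 °C for 45 min to 2 h (about 10^8 CFU/mL). Diluted about 1000-fold to 10^5 CFU/mL. Compounds came from 25 mM DMSO stocks, were made up at 4X working strength, and were serially diluted 1:2 over seven concentrations in microtiter wells. OD600 was read.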

Enterococcus faecium = test: Antibacterial activity against Enterococcus faecium assessed as reduction in bacterial growth incubated for 18 to 24 hrs by broth dilution method; format: functional; procedure, shortened: as §1
Staphylococcus aureus [1] = test: Antibacterial activity against methicillin-resistant Staphylococcus aureus MW2 assessed as reduction in bacterial growth incubated for 18 to 24 hrs by broth dilution method; format: functional
Procedure, shortened: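 Broth […] per NCCLS M7-A6. S. aureus grown overnight in Mueller Hinton Broth, diluted 10-fold, shaken at 37 °C for 45 min–2 h to approx. 10^8 CFU/mL, then diluted ~1000-fold to 10^5 CFU/mL. Compounds from 25 mM DMSO stocks, 1:2 serial dilution over seven concentrations.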

Staphylococcus aureus [2] = test: Antibacterial activity against methicillin-sensitive Staphylococcus aureus HG003 assessed as reduction in bacterial growth incubated for 18 to 24 hrs by broth dilution method; format: functional
Procedure, shortened: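 Cultured overnight in Mueller Hinton Broth, diluted 10-fold, and shaken at 37 °C for 45 min to 2 h (about 10^8 CFU/mL). Diluted about 1000-fold to 10^5 CFU/mL. Compounds came from 25 mM DMSO stocks, were prepared at 4X, and were serially diluted 1:2 to seven concentrations. OD600 was recorded.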

Escherichia coli = test: Antibacterial activity against Escherichia coli BAS901 expressing delta-imp assessed as reduction in bacterial growth incubated for 18 to 24 hrs by broth dilution method; format: functional
Procedure, shortened: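 The imp strain was grown in LB with kanamycin at 50 μg/mL overnight, diluted 10-fold, and shaken at 37 °C for 45 min to 2 h (about 10^8 CFU/mL). Diluted about 1000-fold to 10^5 CFU/mL. Drug stocks were 25 mM in DMSO, made up at 4X, and serially diluted 1:2 over seven concentrations. OD600 was read.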

[3] = Anticancer activity against human […] cells assessed as reduction in cell viability incubated for 48 hrs by MTT assay; format: functional; conditions: read-out: ED50 (the source's name)
KB = test: Anticancer activity against human KB cells assessed as reduction in cell viability incubated for 48 hrs by MTT assay; format: functional; conditions: read-out: ED50 (the source's name)
Lu1 = test: Anticancer activity against human Lu1 cells assessed as reduction in cell viability incubated for 48 hrs by MTT assay; format: functional; conditions: Lu1, 48 h, read-out: ED50 (the source's name)

SMILES | MIC (Bacillus subtilis) [µM] | IC50 (NCI-H460) [µM] | MIC (Enterococcus faecalis) [µM] | MIC (Enterococcus faecium) [µM] | MIC (Staphylococcus aureus [1]) [µM] | MIC (Staphylococcus aureus [2]) [µM] | MIC (Escherichia coli) [µM] | EC50 [3] [µM] | EC50 (KB) [µM] | EC50 (Lu1) [µM]
CCCCCCCCCCCCO[C@@H]1O[C@@H](C)[C@H](O[C@@H]2O[C@@H](C)[C@H](OC(C)=O)[C@@H](O[C@@H]3O[C@@H](C)[C@H](O)[C@@H](OC(C)=O)[C@H]3OC(C)=O)[C@H]2O)[C@@H](O)[C@H]1O | 8 (≈ 6.01 µg/mL) |  |  |  |  |  |  |  |  | 
CCCCCCCCCCCCO[C@@H]1O[C@@H](C)[C@H](O[C@@H]2O[C@@H](C)[C@H](OC(C)=O)[C@@H](O[C@@H]3O[C@@H](C)[C@H](OC(C)=O)[C@@H](O[C@@H]4O[C@@H](C)[C@H](O)[C@@H](O)[C@H]4OC(C)=O)[C@H]3OC(C)=O)[C@H]2O)[C@@H](O)[C@H]1O | 8 (≈ 7.51 µg/mL) |  |  |  |  |  |  |  |  | 
CCCCCCCCCCCCO[C@@H]1O[C@@H](C)[C@H](O[C@@H]2O[C@@H](C)[C@H](OC(C)=O)[C@@H](O[C@@H]3O[C@@H](C)[C@H](OC(C)=O)[C@@H](O[C@@H]4O[C@@H](C)[C@H](OC(C)=O)[C@@H](O)[C@H]4OC(C)=O)[C@H]3OC(C)=O)[C@H]2O)[C@@H](O)[C@H]1O | 4 (≈ 3.92 µg/mL) | 8 |  |  |  |  |  |  |  | 
CCCCCCCCCCCCO[C@@H]1O[C@@H](C)[C@H](O[C@@H]2O[C@@H](C)[C@H](OC(C)=O)[C@@H](O[C@@H]3O[C@@H](C)[C@H](O)[C@@H](O[C@@H]4O[C@@H](C)[C@H](OC(C)=O)[C@@H](O)[C@H]4O)[C@H]3OC(C)=O)[C@H]2O)[C@@H](O)[C@H]1O | 8 (≈ 7.18 µg/mL) |  |  |  |  |  |  |  |  | 
CCCCCCCCO[C@@H]1O[C@@H](C)[C@H](OC(=O)CCCCC)[C@@H](O[C@@H]2O[C@@H](C)[C@H](OC(C)=O)[C@@H](O[C@@H]3O[C@@H](C)[C@H](OC(C)=O)[C@@H](O[C@@H]4O[C@@H](C)[C@H](O)[C@@H](OC(C)=O)[C@H]4O)[C@H]3O)[C@H]2OC(C)=O)[C@H]1O | > 128 | 40 |  |  |  |  |  |  |  | 
CCCCCCCCO[C@@H]1O[C@@H](C)[C@H](OC(=O)CCCCC)[C@@H](O[C@@H]2O[C@@H](C)[C@H](OC(C)=O)[C@@H](O[C@@H]3O[C@@H](C)[C@H](OC(C)=O)[C@@H](O[C@@H]4O[C@@H](C)[C@H](O)[C@@H](O)[C@H]4OC(C)=O)[C@H]3O)[C@H]2OC(C)=O)[C@H]1O | 64 (≈ 62.8 µg/mL) | 259 | 32 (≈ 31.4 µg/mL) | > 32 | > 32 | > 32 | > 32 |  |  | 
CCCCCCCCO[C@@H]1O[C@@H](C)[C@H](OC(=O)CCCCC)[C@@H](O[C@@H]2O[C@@H](C)[C@H](OC(C)=O)[C@@H](O[C@@H]3O[C@@H](C)[C@H](OC(C)=O)[C@@H](O[C@@H]4O[C@@H](C)[C@H](O)[C@@H](O)[C@H]4O)[C@H]3O)[C@H]2OC(C)=O)[C@H]1O | 32 (≈ 30 µg/mL) | 18 | 32 (≈ 30 µg/mL) | > 32 | > 32 | > 32 | > 32 |  |  | 
CCCCCCCCO[C@@H]1O[C@@H](C)[C@H](OC(=O)CCCCC)[C@@H](O[C@@H]2O[C@@H](C)[C@H](OC(C)=O)[C@@H](OC(=O)CCC)[C@H]2OC(C)=O)[C@H]1O | > 128 | 32 |  |  |  |  |  |  |  | 
CCCCCCCCO[C@@H]1O[C@@H](C)[C@H](OC(=O)CCCCC)[C@@H](O[C@@H]2O[C@@H](C)[C@H](OC(C)=O)[C@@H](OC(=O)C(C)(C)C)[C@H]2OC(C)=O)[C@H]1O | > 128 | 141 |  |  |  |  |  |  |  | 
CCCCCCCCO[C@@H]1O[C@@H](C)[C@H](OC(=O)CCCCC)[C@@H](O[C@@H]2O[C@@H](C)[C@H](OC(C)=O)[C@@H](OC(=O)C(C)C)[C@H]2OC(C)=O)[C@H]1O | > 128 | 47 |  |  |  |  |  |  |  | 
CCCCCCCCO[C@@H]1O[C@@H](C)[C@H](OC(=O)CCCCC)[C@@H](O[C@@H]2O[C@@H](C)[C@H](OC(C)=O)[C@@H](OC(=O)CC(C)C)[C@H]2OC(C)=O)[C@H]1O | > 128 | 79 |  |  |  |  |  |  |  | 
CCCCCCCCCCCCO[C@@H]1O[C@@H](C)[C@H](O[C@@H]2O[C@@H](C)[C@H](OC(C)=O)[C@@H](O[C@@H]3O[C@@H](C)[C@H](OC(C)=O)[C@@H](O)[C@H]3OC(C)=O)[C@H]2O)[C@@H](O)[C@H]1O | 32 (≈ 24 µg/mL) |  |  |  |  |  |  |  |  | 
CCCCCCCCCCCCO[C@@H]1O[C@@H](C)[C@H](O[C@@H]2O[C@@H](C)[C@H](OC(C)=O)[C@@H](O[C@@H]3O[C@@H](C)[C@H](OC(C)=O)[C@@H](O[C@@H]4O[C@@H](C)[C@H](OC(C)=O)[C@@H](O)[C@H]4O)[C@H]3OC(C)=O)[C@H]2O)[C@@H](O)[C@H]1O | 4 (≈ 3.76 µg/mL) |  |  |  |  |  |  |  |  | 
CCCCCCCCO[C@@H]1O[C@@H](C)[C@H](OC(=O)CCCCC)[C@@H](O[C@@H]2O[C@@H](C)[C@H](OC(C)=O)[C@@H](O[C@@H]3O[C@@H](C)[C@H](OC(C)=O)[C@@H](O)[C@H]3OC(C)=O)[C@H]2OC(C)=O)[C@H]1O [MEZZETTIASIDE 2] | > 128 | 17 |  |  |  |  |  | 5 | 7 | 10
CCCCCCCCO[C@@H]1O[C@@H](C)[C@H](OC(=O)CCCCC)[C@@H](O[C@@H]2O[C@@H](C)[C@H](OC(C)=O)[C@@H](O[C@@H]3O[C@@H](C)[C@H](OC(C)=O)[C@@H](OC(C)=O)[C@H]3O)[C@H]2OC(C)=O)[C@H]1O [MEZZETTIASIDE 3] | > 128 | 10 |  |  |  |  |  | 6 | 17 | 14
CCCCCCCCO[C@@H]1O[C@@H](C)[C@H](OC(=O)CCCCC)[C@@H](O[C@@H]2O[C@@H](C)[C@H](OC(C)=O)[C@@H](O[C@@H]3O[C@@H](C)[C@H](OC(C)=O)[C@@H](O)[C@H]3O)[C@H]2OC(C)=O)[C@H]1O [MEZZETTIASIDE 4] | 8 (≈ 6.34 µg/mL) | 9 | 16 (≈ 12.7 µg/mL) | 16 (≈ 12.7 µg/mL) | > 32 | 32 (≈ 25.4 µg/mL) | > 32 | 8 | 19 | 25
CCCCCCCCO[C@@H]1O[C@@H](C)[C@H](OC(=O)CCCCC)[C@@H](O[C@@H]2O[C@@H](C)[C@H](OC(C)=O)[C@@H](O[C@@H]3O[C@@H](C)[C@H](O)[C@@H](O)[C@H]3OC(C)=O)[C@H]2OC(C)=O)[C@H]1O [MEZZETTIASIDE 8] | 16 (≈ 12.7 µg/mL) | 24 | > 32 | > 32 | > 32 | > 32 | > 32 | 10 | > 20 | 25
CCCCCCCCO[C@@H]1O[C@@H](C)[C@H](OC(=O)CCCCC)[C@@H](O[C@@H]2O[C@@H](C)[C@H](O)[C@@H](OC(C)=O)[C@H]2OC(C)=O)[C@H]1O [MEZZETTIASIDE 9] | 16 (≈ 9.68 µg/mL) | 151 | 32 (≈ 19.4 µg/mL) | > 32 | > 32 | > 32 | > 32 | > 20 | 19 | 9
CCCCCCCCO[C@@H]1O[C@@H](C)[C@H](OC(=O)CCCCC)[C@@H](O[C@@H]2O[C@@H](C)[C@H](OC(C)=O)[C@@H](OC(C)=O)[C@H]2OC(C)=O)[C@H]1O [MEZZETTIASIDE 11] | > 128 | 15 |  |  |  |  |  | 14 | 20 | 9
CCCCCCCCO[C@@H]1O[C@@H](C)[C@H](OC(=O)CCCCC)[C@@H](O[C@@H]2O[C@@H](C)[C@H](OC(C)=O)[C@@H](O)[C@H]2OC(C)=O)[C@H]1O [MEZZETTIASIDEIDE 10] | > 128 | > 500 |  |  |  |  |  | > 20 | > 20 | > 20
